The values that follow come from ChEMBL document CHEMBL1126931, “Synthesis of 20-hydroxy-, 20-amino-, and 20-nitro-14-hydroxy-21-nor-5 beta,14 beta-pregnane C-3 glycosides and related derivatives: structure-activity relationships of pregnanes that bind to the digitalis receptor” (J Med Chem, 1993).

This test has as its target Sodium/potassium-transporting ATPase. The experiment in a line: Inhibition of [3H]- ouabain binding to digitalis receptor. In kind it is protein-complex assay, Cavia porcellus. Put shortly: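 Radioligand binding to the digitalis receptor recognition site of heart muscle, read as displacement of [3H]ouabain.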

As to `CC1O[C@@H](O[C@H]2CC[C@@]3(C)[C@H](CC[C@@H]4[C@@H]3CC[C@]3(C)[C@@H](CO)CC[C@]43O)C2)C[C@@H](O)[C@@H]1O` (stereo partly specified), the half-maximal inhibitory concentration (IC50) was found to be 610 nM.
Consider `CC1O[C@@H](O[C@H]2CC[C@@]3(C)[C@H](CC[C@@H]4[C@@H]3CC[C@]3(C)[C@@H](C[N+](=O)[O-])CC[C@]43O)C2)C[C@@H](O)[C@@H]1O` (stereo partly specified), for which the 50% inhibitory concentration (IC50) came to 88 nM.
For `C[C@H]1O[C@H](O[C@H]2CC[C@@]3(C)[C@H](CC[C@@H]4[C@@H]3CC[C@]3(C)[C@@H](C(=O)CO)CC[C@]43O)C2)[C@H](O)[C@H](O)[C@H]1O`, the IC50 came out at 1070 nM. Compared with the last compound, the IC50 is about 12-fold higher.
The compound `CC1O[C@@H](O[C@H]2CC[C@@]3(C)[C@H](CC[C@@H]4[C@@H]3CC[C@]3(C)[C@@H](CO)CC[C@]43O)C2)C(O)[C@@H](O)[C@H]1O` (stereo partly specified) came in with an IC50 of 360 nM. Compared with the last compound, the IC50 is about 3-fold lower.
The result for `CC1O[C@@H](O[C@H]2CC[C@@]3(C)[C@H](CC[C@@H]4[C@@H]3CC[C@]3(C)[C@@H](C[N+](=O)[O-])CC[C@]43O)C2)C(O)[C@@H](O)[C@H]1O` (stereo partly specified) reads 12 nM.
In the case of `CC1O[C@@H](O[C@H]2CC[C@@]3(C)[C@H](CC[C@@H]4[C@@H]3CC[C@]3(C)[C@@H](C(=O)O)CC[C@]43O)C2)C[C@@H](O)[C@@H]1O` (stereo partly specified), the IC50 was determined as 36000 nM.
`COC(=O)[C@H]1CC[C@]2(O)[C@@H]3CC[C@@H]4C[C@@H](O[C@H]5C[C@@H](O)[C@H](O)C(C)O5)CC[C@]4(C)[C@H]3CC[C@]12C` (stereo partly specified) gave an IC50 of 15000 nM.
For the compound `CC1O[C@@H](O[C@H]2CC[C@@]3(C)[C@H](CC[C@@H]4[C@@H]3CC[C@]3(C)[C@@H](CN)CC[C@]43O)C2)C(O)[C@@H](O)[C@H]1O` (stereo partly specified), the IC50 worked out at 99 nM.
With `CC1O[C@@H](O[C@H]2CC[C@@]3(C)[C@H](CC[C@@H]4[C@@H]3CC[C@]3(C)[C@@H](CC[N+](=O)[O-])CC[C@]43O)C2)C(O)[C@@H](O)[C@H]1O` (stereo partly specified), the IC50 stood at 45 nM.
The result for `C[C@H]1O[C@@H](O[C@H]2CC[C@@]3(C)[C@H](CC[C@@H]4[C@@H]3CC[C@]3(C)[C@@H](CN)CC[C@]43O)C2)C[C@@H](O)[C@@H]1O` reads 270 nM; that for `C[C@H]1O[C@@H](O[C@H]2[C@@H](O)C[C@H](O[C@H]3[C@@H](O)C[C@H](O[C@H]4CC[C@@]5(C)[C@H](CC[C@@H]6[C@@H]5CC[C@]5(C)[C@@H](C7=CC(=O)OC7)CC[C@]65O)C4)O[C@@H]3C)O[C@@H]2C)C[C@H](O)[C@@H]1O` [DIGITOXIN], 8 nM.

As usually defined, the IC50 is the concentration that inhibits the measured activity by half. Lower therefore signals inhibition by little substance.
